Columns and labels:
[1] = target: Somatostatin receptor type 2 (Homo sapiens, UniProt P30874); assay: The compound was tested for binding affinity against human Somatostatin receptor type 2
Outline: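 Membranes from CHO-K1 cells transfected with the cloned human sst2. Incubated 30 min at 37 °C with 0.05 nM [125I]MK-678 in HEPES pH 7.4 with BSA, MgCl2, Trasylol, bacitracin and PMSF. Filtration on PEI-soaked GF/C filters. Nonspecific binding defined with 1.0 μM SRIF. Mean ± SEM; single values are from one experiment.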

Somatostatin receptor = assay: Antagonism of in vitro SRIF inhibition of GH release in rat in vitro pituitary cell assay; assay type: functional, cell-based; settings: pituitary gland cell
Outline: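 Dispersed adult male rat anterior pituitary cells (trypsin/DNase), about 200 000 cells/well, cultured 4–5 days at 37 °C. GH measured by double-antibody RIA. IC50 versus SRIF, mean ± SEM of n dose–response curves.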

[2] = target: Somatostatin receptor type 1 (Homo sapiens, UniProt P30872); assay: The compound was tested for binding affinity against human Somatostatin receptor type 1
Outline: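 Membranes from CHO-K1 cells transfected with the cloned human receptor. Terminated by filtration on PEI-soaked GF/C filters. Nonspecific binding defined with 1.0 μM SRIF. Mean ± SEM; single values are from one experiment.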

[3] = target: Somatostatin receptor type 4 (Homo sapiens, UniProt P31391); assay: The compound was tested for binding affinity against human Somatostatin receptor type 4
Outline: (§1)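 CHO-K1 cells stably transfected (calcium phosphate) with cloned human sst3 or sst4. Membranes made in ice-cold 50 mM Tris-HCl, resuspended in 10 mM Tris-HCl, then incubated 30 min at 37 °C with 0.05 nM [125I]Tyr11-SRIF in HEPES pH 7.4 with BSA, MgCl2 and protease inhibitors. Filtered on GF/C; nonspecific binding with 1.0 µM SRIF. Mean ± SEM, or one experiment.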

[4] = target: Somatostatin receptor type 3 (Homo sapiens, UniProt P32745); assay: The compound was tested for binding affinity against human Somatostatin receptor type 3; outline: as §1
Somatostatin receptor type 3, sequence (P32745 whole entry): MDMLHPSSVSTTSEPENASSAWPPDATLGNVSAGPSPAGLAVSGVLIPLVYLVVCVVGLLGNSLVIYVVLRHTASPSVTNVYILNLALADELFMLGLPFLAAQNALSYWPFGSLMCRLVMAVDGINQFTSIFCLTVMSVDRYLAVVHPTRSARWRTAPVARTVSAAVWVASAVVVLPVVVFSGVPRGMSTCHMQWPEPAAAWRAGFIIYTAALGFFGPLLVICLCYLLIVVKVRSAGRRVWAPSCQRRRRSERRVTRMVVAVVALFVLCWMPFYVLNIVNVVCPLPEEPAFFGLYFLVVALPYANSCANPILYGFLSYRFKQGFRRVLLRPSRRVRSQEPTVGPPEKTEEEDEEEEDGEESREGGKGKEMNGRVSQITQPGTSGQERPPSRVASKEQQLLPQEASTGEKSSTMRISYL

Somatostatin receptor type 2, sequence (P30874 whole entry): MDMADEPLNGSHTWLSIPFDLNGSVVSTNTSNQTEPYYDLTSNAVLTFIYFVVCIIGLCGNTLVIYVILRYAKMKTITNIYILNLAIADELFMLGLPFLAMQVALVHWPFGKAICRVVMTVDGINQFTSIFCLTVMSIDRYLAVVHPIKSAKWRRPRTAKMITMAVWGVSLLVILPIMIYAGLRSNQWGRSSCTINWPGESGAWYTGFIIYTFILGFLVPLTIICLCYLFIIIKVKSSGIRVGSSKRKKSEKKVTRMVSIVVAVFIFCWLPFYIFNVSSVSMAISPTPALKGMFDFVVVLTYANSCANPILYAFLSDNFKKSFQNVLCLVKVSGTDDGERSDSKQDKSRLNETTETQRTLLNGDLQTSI
Somatostatin receptor type 4, sequence (P31391 whole entry): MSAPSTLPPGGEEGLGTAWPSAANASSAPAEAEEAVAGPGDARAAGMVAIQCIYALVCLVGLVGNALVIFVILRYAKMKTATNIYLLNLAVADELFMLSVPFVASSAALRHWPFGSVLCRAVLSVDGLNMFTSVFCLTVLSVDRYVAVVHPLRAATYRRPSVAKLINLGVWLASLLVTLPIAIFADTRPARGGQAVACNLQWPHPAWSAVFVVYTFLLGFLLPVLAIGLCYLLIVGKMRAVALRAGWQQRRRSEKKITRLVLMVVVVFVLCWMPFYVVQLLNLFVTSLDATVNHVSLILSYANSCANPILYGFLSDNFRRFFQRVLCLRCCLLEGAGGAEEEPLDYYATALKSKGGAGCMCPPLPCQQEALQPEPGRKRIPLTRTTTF
Somatostatin receptor type 1, sequence (P30872 whole entry): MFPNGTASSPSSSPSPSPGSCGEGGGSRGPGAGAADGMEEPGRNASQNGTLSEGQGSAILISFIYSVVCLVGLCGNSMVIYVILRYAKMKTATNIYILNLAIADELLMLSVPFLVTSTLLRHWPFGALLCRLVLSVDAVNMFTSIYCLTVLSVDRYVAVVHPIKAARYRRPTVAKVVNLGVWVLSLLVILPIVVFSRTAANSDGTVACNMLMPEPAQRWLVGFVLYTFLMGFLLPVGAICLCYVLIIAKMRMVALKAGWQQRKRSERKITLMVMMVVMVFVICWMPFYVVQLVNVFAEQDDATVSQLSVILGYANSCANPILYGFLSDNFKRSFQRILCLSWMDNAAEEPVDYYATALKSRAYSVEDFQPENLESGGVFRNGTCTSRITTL

Row | Structure (SMILES) | IC50 (Somatostatin receptor) | further results
1 | C[C@@H](O)[C@@H]1NC(=O)[C@H](CCCCN)NC(=O)[C@@H](Cc2c[nH]c3ccccc23)NC(=O)[C@H](Cc2ccc(O)cc2)NC(=O)[C@H](NC(=O)[C@@H](N)Cc2ccc(Cl)cc2)CSSC[C@@H](C(=O)N[C@@H](Cc2ccc3ccccc3c2)C(N)=O)NC1=O | 1.1 nM | Ki [1]: 26 nM; Ki [2]: > 1000 nM; Ki [3]: > 1000 nM; Ki [4]: 93 nM
2 | C[C@@H](O)[C@@H]1NC(=O)[C@H](CCCCN)NC(=O)[C@@H](Cc2c[nH]c3ccccc23)NC(=O)[C@@H](Cc2ccccn2)NC(=O)C(NC(=O)[C@@H](N)Cc2ccc(Cl)cc2)CSSCC(C(=O)N[C@@H](Cc2ccc3ccccc3c2)C(N)=O)NC1=O (stereo in doubt) | 2.7 nM | 
3 | CC(C)[C@H]1NC(=O)[C@H](CCCCN)NC(=O)[C@@H](Cc2c[nH]c3ccccc23)NC(=O)[C@H](Cc2cccnc2)NC(=O)[C@@H](NC(=O)[C@@H](N)Cc2ccc3ccccc3c2)CSSC[C@H](C(=O)N[C@H](C(N)=O)C(c2ccccc2)c2ccccc2)NC1=O | 91 nM | 
4 | CC(C)[C@H]1NC(=O)[C@H](CCCCN)NC(=O)[C@@H](Cc2c[nH]c3ccccc23)NC(=O)[C@H](Cc2cccnc2)NC(=O)[C@@H](NC(=O)[C@@H](N)Cc2ccccc2F)CSSC[C@H](C(=O)N[C@@H](Cc2ccccc2F)C(N)=O)NC1=O | 114 nM | 
5 | CC(C)[C@H]1NC(=O)[C@H](CCCCN)NC(=O)[C@@H](Cc2c[nH]c3ccccc23)NC(=O)[C@H](Cc2cccnc2)NC(=O)[C@@H](NC(=O)[C@@H](N)Cc2ccc(F)cc2)CSSC[C@H](C(=O)N[C@@H](Cc2ccc(F)cc2)C(N)=O)NC1=O | 87 nM | 
6 | CC(C)[C@H]1NC(=O)[C@H](CCCCN)NC(=O)[C@@H](Cc2c[nH]c3ccccc23)NC(=O)[C@H](Cc2ccccn2)NC(=O)[C@@H](NC(=O)[C@@H](N)Cc2c(F)c(F)c(F)c(F)c2F)CSSC[C@H](C(=O)N[C@@H](Cc2c(F)c(F)c(F)c(F)c2F)C(N)=O)NC1=O | 765 nM | 
7 | CC(C)[C@H]1NC(=O)[C@H](CCCCN)NC(=O)[C@@H](Cc2c[nH]c3ccccc23)NC(=O)[C@H](Cc2cccnc2)NC(=O)[C@@H](NC(=O)[C@@H](N)Cc2ccc(I)cc2)CSSC[C@H](C(=O)N[C@@H](Cc2ccc(I)cc2)C(N)=O)NC1=O | 4 nM | 
8 | CC(C)[C@H]1NC(=O)[C@H](CCCCN)NC(=O)[C@@H](Cc2c[nH]c3ccccc23)NC(=O)[C@H](Cc2cccnc2)NC(=O)[C@@H](NC(=O)[C@@H](N)Cc2ccc(C#N)cc2)CSSC[C@H](C(=O)N[C@@H](Cc2ccc(C#N)cc2)C(N)=O)NC1=O | 51 nM | 
9 | CC(C)C[C@@H]1NC(=O)[C@H](CCCCN)NC(=O)[C@@H](Cc2c[nH]c3ccccc23)NC(=O)[C@H](Cc2cccnc2)NC(=O)[C@@H](NC(=O)[C@@H](N)Cc2ccc3ccccc3c2)CSSC[C@@H](C(=O)N[C@@H](Cc2ccc3ccccc3c2)C(N)=O)NC1=O | 48 nM | 
10 | CC(C)[C@H]1NC(=O)[C@H](CCCCN)NC(=O)[C@@H](Cc2c[nH]c3ccccc23)NC(=O)[C@H](Cc2c[nH]cn2)NC(=O)C(NC(=O)[C@@H](N)Cc2c(F)c(F)c(F)c(F)c2F)CSSCC(C(=O)N[C@@H](Cc2c(F)c(F)c(F)c(F)c2F)C(N)=O)NC1=O (stereo in doubt) | 2410 nM | 
11 | C[C@@H](O)[C@@H]1NC(=O)[C@H](CCCCN)NC(=O)[C@@H](Cc2c[nH]c3ccccc23)NC(=O)[C@H](Cc2ccccc2)NC(=O)[C@@H](NC(=O)[C@@H](N)Cc2ccc(Cl)cc2)CSSC[C@@H](C(=O)N[C@@H](Cc2ccc3ccccc3c2)C(N)=O)NC1=O | 1.4 nM | 
12 | C[C@@H]1NC(=O)[C@H](CCCCN)NC(=O)[C@@H](Cc2c[nH]c3ccccc23)NC(=O)[C@H](Cc2cccnc2)NC(=O)[C@@H](NC(=O)[C@@H](N)Cc2ccc3ccccc3c2)CSSC[C@@H](C(=O)N[C@@H](Cc2ccc3ccccc3c2)C(N)=O)NC1=O | 425 nM | 
13 | CC(C)[C@H]1NC(=O)[C@H](CCCCN)NC(=O)[C@@H](Cc2c[nH]c3ccccc23)NC(=O)[C@H](Cc2c[nH]cn2)NC(=O)C(NC(=O)[C@@H](N)Cc2ccccc2F)CSSCC(C(=O)N[C@@H](Cc2ccccc2F)C(N)=O)NC1=O (stereo in doubt) | 393 nM | 
14 | CC(C)[C@H]1NC(=O)[C@H](CCCCN)NC(=O)[C@@H](Cc2c[nH]c3ccccc23)NC(=O)[C@H](Cc2cccnc2)NC(=O)[C@@H](NC(=O)[C@@H](N)Cc2ccc3ccccc3c2)CSSC[C@H](C(=O)N[C@@H](Cc2ccc3ccccc3c2)C(N)=O)NC1=O | 15 nM | 
15 | CC(C)[C@H]1NC(=O)[C@H](CCCCN)NC(=O)[C@@H](Cc2c[nH]c3ccccc23)NC(=O)[C@H](Cc2c[nH]cn2)NC(=O)C(NC(=O)[C@@H](N)Cc2cccc(F)c2)CSSCC(C(=O)N[C@@H](Cc2cccc(F)c2)C(N)=O)NC1=O (stereo in doubt) | 137 nM | 
16 | CC(C)[C@H]1NC(=O)[C@H](CCCCN)NC(=O)[C@@H](Cc2c[nH]c3ccccc23)NC(=O)[C@H](Cc2cccnc2)NC(=O)[C@@H](NC(=O)[C@@H](N)Cc2ccc(Cl)cc2)CSSC[C@H](C(=O)N[C@@H](Cc2ccc3ccccc3c2)C(N)=O)NC1=O | 2.6 nM | 
17 | CC(C)[C@H]1NC(=O)[C@H](CCCCN)NC(=O)[C@@H](Cc2c[nH]c3ccccc23)NC(=O)[C@H](Cc2cccnc2)NC(=O)[C@@H](NC(=O)[C@@H](N)Cc2ccc3ccccc3c2)CSSC[C@H](C(=O)N[C@@H](Cc2ccc(F)cc2)C(N)=O)NC1=O | 150 nM | 
18 | CC[C@H](C)[C@H]1NC(=O)[C@H](CCCCN)NC(=O)[C@@H](Cc2c[nH]c3ccccc23)NC(=O)[C@H](Cc2ccc(O)cc2)NC(=O)[C@@H](NC(=O)[C@@H](N)Cc2ccc(-c3ccccc3)cc2)CSSC[C@@H](C(=O)N[C@@H](Cc2ccc(-c3ccccc3)cc2)C(N)=O)NC1=O | 2110 nM | 
19 | CC(C)[C@H]1NC(=O)[C@H](CCCCN)NC(=O)[C@@H](Cc2c[nH]c3ccccc23)NC(=O)[C@H](Cc2cccnc2)NC(=O)[C@@H](NC(=O)[C@@H](N)Cc2ccc(Cl)cc2)CSSC[C@H](C(=O)N[C@@H](Cc2ccc(Cl)cc2)C(N)=O)NC1=O | 3 nM | 
20 | CC(C)[C@@H]1NC(=O)[C@H](CCCCN)NC(=O)[C@@H](Cc2c[nH]c3ccccc23)NC(=O)[C@H](Cc2ccc(O)c(I)c2)NC(=O)C(NC(=O)[C@@H](N)Cc2ccc3ccccc3c2)CSSCC(C(=O)N[C@@H](Cc2ccc3ccccc3c2)C(N)=O)NC1=O (stereo in doubt) | 20 nM | 
21 | CC(C)[C@H]1NC(=O)[C@H](CCCCN)NC(=O)[C@@H](Cc2c[nH]c3ccccc23)NC(=O)[C@H](Cc2cccnc2)NC(=O)[C@@H](NC(=O)[C@@H](N)Cc2ccc(Br)cc2)CSSC[C@H](C(=O)N[C@@H](Cc2ccc(Br)cc2)C(N)=O)NC1=O | 2.7 nM | 
22 | CC(C)[C@H]1NC(=O)[C@H](CCCCN)NC(=O)[C@@H](Cc2c[nH]c3ccccc23)NC(=O)[C@H](Cc2cccnc2)NC(=O)[C@@H](NC(=O)[C@@H](N)Cc2cccc(F)c2)CSSC[C@H](C(=O)N[C@@H](Cc2cccc(F)c2)C(N)=O)NC1=O | 77 nM | 
23 | CC(C)[C@H]1NC(=O)[C@H](CCCCN)NC(=O)[C@@H](Cc2c[nH]c3ccccc23)NC(=O)[C@H](Cc2cccnc2)NC(=O)[C@@H](NC(=O)[C@H](N)Cc2ccc(F)cc2)CSSC[C@H](C(=O)N[C@H](Cc2ccc(F)cc2)C(N)=O)NC1=O | 74 nM | 
24 | CC(C)(C)C[C@@H]1NC(=O)[C@H](CCCCN)NC(=O)[C@@H](Cc2c[nH]c3ccccc23)NC(=O)[C@H](Cc2cccnc2)NC(=O)C(NC(=O)[C@@H](N)Cc2ccc(Cl)cc2)CSSCC(C(=O)N[C@@H](Cc2ccc3ccccc3c2)C(N)=O)NC1=O (stereo in doubt) | 125 nM | 
